Test results as given in ChEMBL document CHEMBL5331146, “Evaluating Alkaline Phosphatase-Instructed Self-Assembly of d-Peptides for Selectively Inhibiting Ovarian Cancer Cells” (J Med Chem, 2023).
The source made the active and inactive calls. Square brackets hold non-standard residues; d marks the D form. Peptide text beside a SMILES is read from it. * marks the point of attachment. d(pY) = N[C@H](Cc1ccc(OP(=O)(O)O)cc1)C(=O)O; Acetyl(2-naphthyl) = O=C(Cc1ccc2ccccc2c1)*

Columns and labels:
[1] = test system: OVSAHO; experiment: Cytotoxicity against human OVSAHO cells assessed as inhibition of cell growth incubated for 72 hrs by MTT assay; assay type: functional, cell-based
Outline: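 OVSAHO cells incubated 72 h with each EISA substrate across a concentration series; viability measured and IC50 derived.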

[2] = test system: OVSAHO; experiment: Cytotoxicity against human OVSAHO cells assessed as inhibition of cell growth at 1.25 to 5 uM incubated for 24 hrs by MTT assay relative to control; assay type: functional; parameters: scale not given: the % may be the effect or the level left; conditions: dose 1.25-5 µM
Outline: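 OVSAHO cells treated with doxorubicin alone at 1.25, 2.5 and 5 μM for 24 h; cell viability measured.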

[3] = Cytotoxicity against CHOK cells assessed as inhibition of cell growth incubated for 72 hrs by MTT assay; assay type: functional, cell-based; conditions: Cricetulus griseus
Outline: (§1)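 Cell viability after 72 h continuous exposure of each ovarian or CHO cell line to the substrate over a concentration series. IC50 is taken from the 72 h viability curves.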

[4] = Cytotoxicity against mouse GEMM 4306 cells assessed as inhibition of cell growth incubated for 72 hrs by MTT assay; assay type: functional, cell-based; conditions: GEMM 4306, 72 h; outline: as §1
[5] = Cytotoxicity against human A2780-Res cells assessed as inhibition of cell growth incubated for 72 hrs by MTT assay; assay type: functional, cell-based; outline: as §1
[6] = test system: OVSAHO; experiment: Cytotoxicity against human OVSAHO cells assessed as cell viability at 20 uM incubated for 24 hrs in presence of doxorubicin by MTT assay (reference value: 120%); assay type: functional; conditions: read-out: Activity
[7] = test system: OVSAHO; experiment: Cytotoxicity against human OVSAHO cells assessed as enhancement in cell growth inhibition at 20 uM incubated for 24 hrs in presence of 1.25 to 2.5 uM cisplatin by MTT assay; assay type: functional, cell-based
Outline: (§2)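 OVSAHO cells are co-treated for 24 h with the EISA substrate at a fixed 20 μM plus the partner drug over its concentration range. Viability is compared with substrate alone and drug alone. Significance is given as p thresholds (ns, *, **, ***).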

[8] = test system: OVSAHO; experiment: Cytotoxicity against human OVSAHO cells assessed as enhancement in cell growth inhibition at 20 uM incubated for 24 hrs in presence of 1.25 to 5 uM 3-((4-(tert-butyl)phenyl)sulfonyl)acrylonitrile by MTT assay; assay type: functional, cell-based; outline: as §2
[9] = test system: OVSAHO; experiment: Cytotoxicity against human OVSAHO cells assessed as enhancement in cell growth inhibition at 20 uM incubated for 24 hrs in presence of 50 to 200 nM methyl (5R,7R,8S)-7-hydroxy-8-methyl-15-oxo-5,6,7,8,14,15-hexahydro-13H-16-oxa-4b,8a,14-triaza-5,8-methanodibenzo[b,h]cycloocta[jkl]cyclopenta[e]-as-indacene-7-carboxylate by MTT assay; assay type: functional, cell-based; outline: as §2
[10] = test system: OVSAHO; experiment: Cytotoxicity against human OVSAHO cells assessed as enhancement in cell growth inhibition at 20 uM incubated for 24 hrs in presence of 2.5 to 10 uM paclitaxel by MTT assay; assay type: functional, cell-based; outline: as §2
[11] = test system: OVSAHO; experiment: Cytotoxicity against human OVSAHO cells assessed as enhancement in cell growth inhibition at 20 uM incubated for 24 hrs in presence of 0.5 to 2 uM 2-((4-(cyclopropanecarbonyl)piperazin-1-yl)methyl)benzo[d]isothiazol-3(2H)-one by MTT assay; assay type: functional, cell-based; outline: as §2
[12] = test system: OVSAHO; experiment: Cytotoxicity against human OVSAHO cells assessed as enhancement in cell growth inhibition at 20 uM incubated for 24 hrs in presence of 1 to 20 uM ethyl (2-((cyanocarbonyl)(2,4-dimethoxyphenyl)amino)-2-(thiophen-2-yl)acetyl)glycinate by MTT assay; assay type: functional, cell-based; outline: as §2
[13] = test system: OVSAHO; experiment: Cytotoxicity against human OVSAHO cells assessed as enhancement in cell growth inhibition at 20 uM incubated for 24 hrs in presence of 25 to 50 uM talazoparib by MTT assay; assay type: functional, cell-based; outline: as §2
[14] = test system: OVSAHO; experiment: Cytotoxicity against human OVSAHO cells assessed as enhancement in cell growth inhibition at 20 uM incubated for 24 hrs in presence of 25 to 50 uM Bortezomib by MTT assay; assay type: functional, cell-based; outline: as §2
[15] = test system: OVSAHO; experiment: Cytotoxicity against human OVSAHO cells assessed as enhancement in cell growth inhibition at <5 uM incubated for 24 to 72 hrs in presence of doxorubicin by MTT assay; assay type: functional, cell-based; conditions: time 24-72 hrs
Outline: (§3)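 OVSAHO cells are exposed to a series of substrate concentrations combined with doxorubicin, alongside each agent alone. Viability is read at 24 h, 48 h and 72 h. Single-agent doxorubicin was also run at 1.25, 2.5 and 5 μM. Significance is given as p thresholds.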

[16] = test system: OVSAHO; experiment: Cytotoxicity against human OVSAHO cells assessed as enhancement in cell growth inhibition at 10 to 20 uM incubated for 24 to 72 hrs in presence of doxorubicin by MTT assay; assay type: functional, cell-based; conditions: dose 10-20 µM, time 24-72 hrs; outline: as §3

COC(=O)CC[C@@H](NC(=O)[C@@H](Cc1ccc(OP(=O)(O)O)cc1)NC(=O)[C@H](CC(C)C)NC(=O)[C@@H](Cc1ccccc1)NC(=O)[C@@H](Cc1ccccc1)NC(=O)Cc1ccc2ccccc2c1)C(=O)OC
IC50 [1]: 70.5 µM

COC(=O)CC[C@@H](NC(=O)[C@@H](Cc1ccc(OP(=O)(O)O)cc1)NC(=O)[C@@H](Cc1ccccc1)NC(=O)[C@@H](Cc1ccccc1)NC(=O)[C@@H](CC(C)C)NC(=O)Cc1ccc2ccccc2c1)C(=O)OC
IC50 [1]: > 200 µM

COc1cccc2c1C(=O)c1c(O)c3c(c(O)c1C2=O)C[C@@](O)(C(=O)CO)C[C@@H]3O[C@H]1C[C@H](N)[C@H](O)[C@H](C)O1 [DOXORUBICIN]
Activity [2]: ~75%

COC(=O)CC[C@@H](NC(=O)[C@@H](Cc1ccc(OP(=O)(O)O)cc1)NC(=O)[C@@H](Cc1ccccc1)NC(=O)[C@@H](Cc1ccccc1)NC(=O)[C@H](CC(C)C)NC(=O)Cc1ccc2ccccc2c1)C(=O)OC
IC50 [1]: 46.9 µM

COC(=O)CC[C@@H](NC(=O)[C@@H](Cc1ccc(OP(=O)(O)O)cc1)NC(=O)[C@@H](Cc1ccccc1)NC(=O)[C@@H](Cc1ccccc1)NC(=O)[C@@H](Cc1ccccc1)NC(=O)Cc1ccc2ccccc2c1)C(=O)OC
IC50 [1]: > 200 µM

COC(=O)CC[C@@H](NC(=O)[C@@H](Cc1ccc(OP(=O)(O)O)cc1)NC(=O)[C@@H](Cc1ccccc1)NC(=O)[C@@H](Cc1ccccc1)NC(=O)Cc1ccc2ccccc2c1)C(=O)OC ({Acetyl(2-naphthyl)}-[dF][dF][d(pY)][dE](OMe)-OMe)
IC50 [3]: > 200 µM
IC50 [4]: > 200 µM
IC50 [5]: > 200 µM
viability at 20 µM [6]: 20%
Activity [7]: Active
Activity [8]: Active
Activity [9]: Active
Activity [10]: inactive
Activity [11]: inactive
Activity [12]: inactive
Activity [13]: inactive
Activity [14]: inactive
Activity [15]: inactive
Activity [16]: Active
